Results as given in ChEMBL document CHEMBL1177650, “Synthesis, structural elucidation and in vitro antiparasitic activity against Trypanosoma cruzi and Leishmania chagasi parasites of novel tetrahydro-1-benzazepine derivatives” (Bioorg Med Chem, 2010).

Key:
Trypanosoma cruzi [1] = assay: Antitrypanosomal activity against Trypanosoma cruzi 320I01 epimastigotes after 72 hrs by haemocytometry; assay type: functional, organism-based; details: 320I01, 72 h
How it was run: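 Late-phase T. cruzi epimastigotes cultured in LIT medium with hiFCS at 28 °C; threefold serial dilutions (0.3–100 μM) for 72 h at 28 °C, untreated controls. Parasites counted in a haemocytometer; IC50/IC90 by sigmoidal regression; each concentration in triplicate, two experiments.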

[2] = Selectivity index, CC50 for african green monkey Vero cells to IC50 for Trypanosoma cruzi 320I01 amastigotes; assay type: functional
How it was run: (§1)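 Selectivity index computed as CC50 in Vero cells divided by IC50 against the T. cruzi stage named in the line.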

[3] = Cytotoxicity against african green monkey Vero cells after 72 hrs by MTT assay; assay type: cell-based; details: chlorocebus sabaeus
How it was run: (§2)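 Vero or transformed THP-1 cells incubated with compound (0.3–300 μM) 72 h at 37 °C, 5% CO2; untreated controls. MTT read-out, formazan OD at 580 nm; % cytotoxicity = 100 × (OD control − OD treated)/OD control. CC50/CC90 by sigmoidal regression; triplicates, repeated twice. DMSO stocks 100× concentrated, diluted in medium.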

Trypanosoma cruzi [4] = assay: Antitrypanosomal activity against Trypanosoma cruzi 320I01 amastigotes infected in african green monkey Vero cells after 5 days by Giemsa staining; assay type: functional, organism-based; details: 320I01, Vero, 120 h
How it was run: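 Vero cells (RPMI, 5% hiSBF, 37 °C, 5% CO2) infected 24 h with tissue-derived T. cruzi trypomastigotes at parasite:cell 10:1. Compound dilutions (top 100 μM) applied 5 days at 37 °C, 5% CO2, medium changed once at day 3. Infected cells scored per 300 cells on methanol-fixed Giemsa preparations; IC50/IC90 by sigmoidal regression; triplicates, two experiments.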

[5] = Selectivity index, CC50 for human THP1 cells to IC50 for Leishmania chagasi MHOM/BR/74/PP75 amastigotes; assay type: functional, THP-1
How it was run: (§3)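 Selectivity index computed as CC50 in THP-1 cells divided by IC50 against the L. chagasi stage named in the line.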

[6] = Cytotoxicity against human THP1 cells after 72 hrs by MTT assay; assay type: cell-based; details: THP-1 cells; how it was run: as §2
[7] = Selectivity index, CC50 for human THP1 cells to IC50 for Leishmania chagasi MHOM/BR/74/PP75 promastigotes; assay type: functional, THP-1; how it was run: as §3
Leishmania chagasi [8] = assay: Antileishmanial activity against Leishmania chagasi MHOM/BR/74/PP75 promastigotes after 72 hrs by haemocytometry; assay type: functional, organism-based; details: MHOM/BR/74/PP75, 72 h
How it was run: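 Late-phase L. chagasi promastigotes, grown at 28 °C in RPMI 1640 with hemin, HEPES and 10% hiSBF, exposed to threefold serial dilutions (0.3–100 μM) for 72 h at 28 °C; untreated controls. Growth inhibition from haemocytometer counts; IC50/IC90 by sigmoidal regression; triplicates, repeated twice.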

Leishmania chagasi [9] = assay: Antileishmanial activity against Leishmania chagasi MHOM/BR/74/PP75 amastigotes infected in human THP1 cells after 5 days by Giemsa staining; assay type: functional, organism-based; details: MHOM/BR/74/PP75, THP-1, 120 h
How it was run: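 THP-1 cells (RPMI, 5% hiSBF, 37 °C, 5% CO2) transformed, then infected 24 h with late-phase L. chagasi promastigotes at parasite:cell 10:1. Treated with compound dilutions (top 100 μM) 5 days at 37 °C, 5% CO2, medium changed once after 3 days. Infected cells counted per 300 cells on methanol-fixed Giemsa slides; IC50/IC90 by sigmoidal regression; triplicates, repeated twice.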

[10] = Selectivity index, CC50 for african green monkey Vero cells to IC50 for Trypanosoma cruzi 320I01 epimastigote; assay type: functional; how it was run: as §1

## Clc1ccccc1[C@@H]1C[C@@H]2Cc3ccccc3N1O2 (relative stereo)
Trypanosoma cruzi [1]
  IC50: 19.4 µM
  IC90: 57.8 µM
[2]
  Selectivity Index: >1
[3]
  CC50 at 72 h: 111 µM
  CC90 at 72 h: > 300 µM
Trypanosoma cruzi [4]
  IC50: > 100 µM
  IC90: > 100 µM
[5]
  Selectivity Index: >1
[6]
  CC50 at 72 h: 110 µM
  CC90 at 72 h: 211 µM
[7]
  Selectivity Index: 4.37
Leishmania chagasi [8]
  IC50: 25.1 µM
  IC90: > 100 µM
Leishmania chagasi [9]
  IC50: > 100 µM
  IC90: > 100 µM
[10]
  Selectivity Index: 5.71

## Cc1cccc([C@@H]2C[C@@H]3Cc4ccccc4N2O3)c1 (relative stereo)
Trypanosoma cruzi [1]
  IC50: 76.7 µM
  IC90: > 100 µM
[2]
  Selectivity Index: >3
[3]
  CC50 at 72 h: > 300 µM
  CC90 at 72 h: > 300 µM
Trypanosoma cruzi [4]
  IC50: > 100 µM
  IC90: > 100 µM
[5]
  Selectivity Index: >3
[6]
  CC50 at 72 h: > 300 µM
  CC90 at 72 h: > 300 µM
[7]
  Selectivity Index: >5
Leishmania chagasi [8]
  IC50: 52 µM
  IC90: > 100 µM
Leishmania chagasi [9]
  IC50: > 100 µM
  IC90: > 100 µM
[10]
  Selectivity Index: >4

## Clc1ccc([C@@H]2C[C@@H]3Cc4ccccc4N2O3)cc1 (relative stereo)
Trypanosoma cruzi [1]
  IC50: 34.2 µM
  IC90: 89.4 µM
[2]
  Selectivity Index: >6
[3]
  CC50 at 72 h: > 300 µM
  CC90 at 72 h: > 300 µM
Trypanosoma cruzi [4]
  IC50: 45.4 µM
  IC90: 66.8 µM
[5]
  Selectivity Index: >3
[6]
  CC50 at 72 h: > 300 µM
  CC90 at 72 h: > 300 µM
[7]
  Selectivity Index: >7
Leishmania chagasi [8]
  IC50: 38.3 µM
  IC90: 67.5 µM
Leishmania chagasi [9]
  IC50: > 100 µM
  IC90: > 100 µM
[10]
  Selectivity Index: >8

## Clc1cccc([C@@H]2C[C@@H]3Cc4ccccc4N2O3)c1 (relative stereo)
Trypanosoma cruzi [1]
  IC50: 45.8 µM
  IC90: > 100 µM
[2]
  Selectivity Index: >3
[3]
  CC50 at 72 h: > 300 µM
  CC90 at 72 h: > 300 µM
Trypanosoma cruzi [4]
  IC50: > 100 µM
  IC90: > 100 µM
[5]
  Selectivity Index: >1
[6]
  CC50 at 72 h: 134 µM
  CC90 at 72 h: > 300 µM
[7]
  Selectivity Index: 2.73
Leishmania chagasi [8]
  IC50: 49.1 µM
  IC90: 70.7 µM
Leishmania chagasi [9]
  IC50: > 100 µM
  IC90: > 100 µM
[10]
  Selectivity Index: >6

## Fc1ccccc1[C@@H]1C[C@@H]2Cc3ccccc3N1O2 (relative stereo)
Trypanosoma cruzi [1]
  IC50: > 100 µM
  IC90: > 100 µM
[2]
  Selectivity Index: >5
[3]
  CC50 at 72 h: > 300 µM
  CC90 at 72 h: > 300 µM
Trypanosoma cruzi [4]
  IC50: 58.6 µM
  IC90: 96.4 µM
[5]
  Selectivity Index: >2
[6]
  CC50 at 72 h: 200 µM
  CC90 at 72 h: > 300 µM
[7]
  Selectivity Index: 4.93
Leishmania chagasi [8]
  IC50: 40.5 µM
  IC90: 47 µM
Leishmania chagasi [9]
  IC50: > 100 µM
  IC90: > 100 µM
[10]
  Selectivity Index: >3

## Cc1ccc([C@@H]2C[C@@H]3Cc4cc(C)ccc4N2O3)cc1 (relative stereo)
Trypanosoma cruzi [1]
  IC50: 23.2 µM
  IC90: 85.4 µM
[2]
  Selectivity Index: 4.6
[3]
  CC50 at 72 h: 208 µM
  CC90 at 72 h: > 300 µM
Trypanosoma cruzi [4]
  IC50: 45.3 µM
  IC90: 90 µM
[5]
  Selectivity Index: >0.74
[6]
  CC50 at 72 h: 74 µM
  CC90 at 72 h: 126 µM
[7]
  Selectivity Index: 0.75
Leishmania chagasi [8]
  IC50: 99 µM
  IC90: > 100 µM
Leishmania chagasi [9]
  IC50: > 100 µM
  IC90: > 100 µM
[10]
  Selectivity Index: 8.97

## Clc1ccc([C@@H]2C[C@@H]3Cc4cc(Cl)ccc4N2O3)cc1 (relative stereo)
Trypanosoma cruzi [1]
  IC50: 15 µM
  IC90: > 100 µM
[2]
  Selectivity Index: >3
[3]
  CC50 at 72 h: > 300 µM
  CC90 at 72 h: > 300 µM
Trypanosoma cruzi [4]
  IC50: > 100 µM
  IC90: > 100 µM
[5]
  Selectivity Index: >3
[6]
  CC50 at 72 h: > 300 µM
  CC90 at 72 h: > 300 µM
[7]
  Selectivity Index: >9
Leishmania chagasi [8]
  IC50: 33.2 µM
  IC90: 50.1 µM
Leishmania chagasi [9]
  IC50: > 100 µM
  IC90: > 100 µM
[10]
  Selectivity Index: >20

## Fc1ccc([C@@H]2C[C@@H]3Cc4ccccc4N2O3)cc1 (relative stereo)
Trypanosoma cruzi [1]
  IC50: > 100 µM
  IC90: > 100 µM
[2]
  Selectivity Index: >3
[3]
  CC50 at 72 h: > 300 µM
  CC90 at 72 h: > 300 µM
Trypanosoma cruzi [4]
  IC50: > 100 µM
  IC90: > 100 µM
[5]
  Selectivity Index: >1
[6]
  CC50 at 72 h: 183 µM
  CC90 at 72 h: > 300 µM
[7]
  Selectivity Index: >1
Leishmania chagasi [8]
  IC50: > 100 µM
  IC90: > 100 µM
Leishmania chagasi [9]
  IC50: > 100 µM
  IC90: > 100 µM
[10]
  Selectivity Index: >3

## COc1cccc([C@@H]2C[C@@H]3Cc4ccccc4N2O3)c1 (relative stereo)
Trypanosoma cruzi [1]
  IC50: > 100 µM
  IC90: > 100 µM
[2]
  Selectivity Index: >3
[3]
  CC50 at 72 h: > 300 µM
  CC90 at 72 h: > 300 µM
Trypanosoma cruzi [4]
  IC50: > 100 µM
  IC90: > 100 µM
[5]
  Selectivity Index: >3
[6]
  CC50 at 72 h: > 300 µM
  CC90 at 72 h: > 300 µM
[7]
  Selectivity Index: >5
Leishmania chagasi [8]
  IC50: 54.7 µM
  IC90: > 100 µM
Leishmania chagasi [9]
  IC50: > 100 µM
  IC90: > 100 µM
[10]
  Selectivity Index: >3

## Clc1ccc2c(c1)C[C@H]1C[C@@H](c3ccc(Br)cc3)N2O1 (relative stereo)
Trypanosoma cruzi [1]
  IC50: 30.1 µM
  IC90: > 100 µM
[2]
  Selectivity Index: >4
[3]
  CC50 at 72 h: > 300 µM
  CC90 at 72 h: > 287 µM
Trypanosoma cruzi [4]
  IC50: 60.6 µM
  IC90: > 95.4 µM
[5]
  Selectivity Index: >2
[6]
  CC50 at 72 h: 236 µM
  CC90 at 72 h: > 287 µM
[7]
  Selectivity Index: 7.24
Leishmania chagasi [8]
  IC50: 32.5 µM
  IC90: 42.2 µM
Leishmania chagasi [9]
  IC50: > 95.4 µM
  IC90: > 95.4 µM
[10]
  Selectivity Index: >10

## Fc1ccc2c(c1)C[C@H]1C[C@@H](c3ccc(Cl)cc3)N2O1 (relative stereo)
Trypanosoma cruzi [1]
  IC50: 35.4 µM
  IC90: 85.8 µM
[2]
  Selectivity Index: >7
[3]
  CC50 at 72 h: > 300 µM
  CC90 at 72 h: > 300 µM
Trypanosoma cruzi [4]
  IC50: 40.2 µM
  IC90: 104 µM
[5]
  Selectivity Index: >3
[6]
  CC50 at 72 h: > 300 µM
  CC90 at 72 h: > 300 µM
[7]
  Selectivity Index: >8
Leishmania chagasi [8]
  IC50: 35.2 µM
  IC90: 41.8 µM
Leishmania chagasi [9]
  IC50: > 100 µM
  IC90: > 100 µM
[10]
  Selectivity Index: >8
